As usually defined, the GI50 is the concentration that inhibits growth by half. Read a high GI50 as lower sensitivity of the cells. What is called IC50 is the concentration that inhibits the measured activity by half.

The values that follow come from ChEMBL document CHEMBL2010753, “Free radical scavenging and antiproliferative properties of Biginelli adducts” (2012).

≈ marks a conversion by molar mass, not a printed value. Calls of active or inactive are those of the source. The rule behind the calls is not given here.

Format in all cases: functional
Assay [1] can be described thus: Antioxidant activity assessed as scavenging of DPPH at 160 uM after 30 mins by spectrophotometry. In general terms: DPPH is a stable violet radical that fades when it is reduced.
The test system of another assay is U-251. Kind of assay: Growth inhibition of human U251 cells after 48 hrs by sulforhodamine B assay. The following applies: U-251, 48 h.
Assay [2] can be described thus: Growth inhibition of human NCI-ADR-RES cells after 48 hrs by sulforhodamine B assay. In general terms: Sulforhodamine B stains cellular protein and so reports cell mass.
A further assay deals with 786-0. Kind of assay: Growth inhibition of human 786-0 cells after 48 hrs by sulforhodamine B assay. Conditions: 786-0, 48 h.
For the next assay, the system named is NCI-H460. The assay is described as follows: Growth inhibition of human NCI-H460 cells after 48 hrs by sulforhodamine B assay. The following applies: NCI-H460, 48 h.
For a further assay, the system named is PC-3. Kind of assay: Growth inhibition of human PC3 cells after 48 hrs by sulforhodamine B assay. The following applies: PC-3, 48 h.
Another assay has as its system OVCAR-3. The assay is described as follows: Growth inhibition of human OVCAR3 cells after 48 hrs by sulforhodamine B assay. The following applies: OVCAR-3, 48 h.
For a further assay, the system named is HT-29. Kind of assay: Growth inhibition of human HT-29 cells after 48 hrs by sulforhodamine B assay. The following applies: HT-29, 48 h.
The nature of assay [3]: Antioxidant activity assessed as concentration required for 50% DPPH scavenging activity after 30 mins by spectrophotometry.
Assay [4] is described as follows: Antioxidant activity assessed as scavenging of DPPH at 29.7 uM up to 10 mins by spectrophotometry. In a few lines:
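Kinetic run: reaction medium with 10 nmol DPPH radicals in ethanol and compound at the stated concentration, DPPH scavenging followed over time up to 10 min. Three independent experiments, each in triplicate.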

Assay [5] is described as follows: Antioxidant activity assessed as concentration required for 50% DPPH scavenging activity after 30 mins by spectrophotometry relative to monastrol.

In the case of `CCOC(=O)C1=C(C)NC(=S)NC1C1CCCCC1` (configuration not stated), the result in assay [1] was inactive. The concentration for 50% growth inhibition (GI50) with U-251 turned out to be 25.2 µg/mL (≈ 89.2 µM); in assay [2], 24.1 µg/mL (≈ 85.3 µM); with 786-0 it was 4.2 µg/mL (≈ 14.9 µM); with NCI-H460 it was 3.5 µg/mL (≈ 12.4 µM); in the assay with PC-3 it was 0.46 µg/mL (≈ 1.63 µM); in the assay with OVCAR-3, 2.2 µg/mL (≈ 7.79 µM). For the same molecule, in the assay on HT-29, the concentration for 50% growth inhibition (GI50) came to 25.2 µg/mL (≈ 89.2 µM).
On to `CCOC(=O)C1=C(C)NC(=O)NC1C1CCCCC1` (configuration not stated), for which the outcome in assay [1] was inactive. Further, the GI50 in the assay with U-251 was 142 µg/mL (≈ 533 µM); in assay [2] it was above 250 µg/mL; in the assay on 786-0, above 250 µg/mL; with NCI-H460, above 250 µg/mL; in the assay with PC-3, above 250 µg/mL; in the assay on OVCAR-3 it was above 250 µg/mL. The GI50 in the assay on HT-29 was above 250 µg/mL.
Turning to `CCOC(=O)C1=C(C)NC(=S)NC1c1ccc(O)cc1` (configuration not stated), the result in [1] was inactive. The GI50 in the assay on U-251 is 77.2 µg/mL (≈ 264 µM); in [2], 83.6 µg/mL (≈ 286 µM); with 786-0 it was 27.5 µg/mL (≈ 94.1 µM); in the assay on NCI-H460, above 250 µg/mL; in the assay on PC-3 it was 47.6 µg/mL (≈ 163 µM); in the assay on OVCAR-3, 37.7 µg/mL (≈ 129 µM). Also, in the assay with HT-29, the GI50 was above 250 µg/mL.
In the case of `CCOC(=O)C1=C(C)NC(=S)NC1c1ccc(F)cc1` (configuration not stated), the outcome in [1] was inactive. The GI50 in the assay with U-251 worked out at 28.3 µg/mL (≈ 96.1 µM); in [2], 26.1 µg/mL (≈ 88.7 µM); in the assay on 786-0, 24.5 µg/mL (≈ 83.2 µM); in the assay on NCI-H460, 14.2 µg/mL (≈ 48.2 µM); with PC-3, 1.7 µg/mL (≈ 5.78 µM); in the assay with OVCAR-3, 24.7 µg/mL (≈ 83.9 µM). Besides, the GI50 with HT-29 was found to be 26.5 µg/mL (≈ 90 µM).
Regarding `CCOC(=O)C1=C(C)NC(=O)NC1c1ccccc1` (configuration not stated), the outcome in assay [1] was inactive. Moreover, the concentration for 50% growth inhibition (GI50) with U-251 is above 250 µg/mL; in assay [2], above 250 µg/mL; with 786-0, above 250 µg/mL; in the assay with NCI-H460, 28.9 µg/mL (≈ 111 µM); in the assay on PC-3 it was above 250 µg/mL; with OVCAR-3 it was above 250 µg/mL. In the assay with HT-29, the 50% growth inhibitory concentration (GI50) was above 250 µg/mL.
Consider `CCOC(=O)C1=C(C)NC(=S)NC1c1ccc(SC)cc1` (configuration not stated), for which, in assay [1], the outcome was inactive. For the same molecule, the GI50 with U-251 came to 6 µg/mL (≈ 18.6 µM); in [2], 35.7 µg/mL (≈ 111 µM); in the assay with 786-0, 5.3 µg/mL (≈ 16.4 µM); with NCI-H460, 21.6 µg/mL (≈ 67 µM); with PC-3 it was 23.6 µg/mL (≈ 73.2 µM); with OVCAR-3 it was 8.5 µg/mL (≈ 26.4 µM). The GI50 in the assay on HT-29 turned out to be 17.2 µg/mL (≈ 53.3 µM).
Take `CCOC(=O)C1=C(C)NC(=S)NC1c1ccc(O)c(O)c1` (configuration not stated): the 50% inhibitory concentration (IC50) in assay [3] came out at 29.7 µM. In [1], the outcome was Active. Besides, the Activity in assay [4] was 413 pmol. The concentration for 50% growth inhibition (GI50) in the assay on U-251 stood at 26.5 µg/mL (≈ 85.9 µM); in [2] it was 24.3 µg/mL (≈ 78.8 µM); in the assay with 786-0 it was 28.3 µg/mL (≈ 91.8 µM); in the assay on NCI-H460 it was 31.7 µg/mL (≈ 103 µM); with PC-3, 25 µg/mL (≈ 81.1 µM); in the assay with OVCAR-3, 25 µg/mL (≈ 81.1 µM). The GI50 with HT-29 was 22.7 µg/mL (≈ 73.6 µM). Besides, the fold change (FC) in assay [5] worked out at 37.
For `CCOC(=O)C1=C(C)NC(=S)NC1c1ccc2c(c1)OCO2` (configuration not stated), the outcome in [1] was inactive. Besides, the GI50 in the assay on U-251 was 25.9 µg/mL (≈ 80.8 µM); in [2] it was 57.1 µg/mL (≈ 178 µM); in the assay with 786-0, 27 µg/mL (≈ 84.3 µM); in the assay on NCI-H460, 27 µg/mL (≈ 84.3 µM); with PC-3, 13.4 µg/mL (≈ 41.8 µM); in the assay on OVCAR-3, 55.3 µg/mL (≈ 173 µM). In the assay with HT-29, this molecule registered a 50% growth inhibitory concentration (GI50) of 31.4 µg/mL (≈ 98 µM).
For `CCOC(=O)C1=C(C)NC(=O)NC1c1ccc(F)cc1` (configuration not stated), the result in assay [1] was inactive. The concentration for 50% growth inhibition (GI50) with U-251 worked out at 23.5 µg/mL (≈ 84.4 µM); in assay [2], 3.6 µg/mL (≈ 12.9 µM); in the assay with 786-0, 24.7 µg/mL (≈ 88.8 µM); with NCI-H460 it was 28.1 µg/mL (≈ 101 µM); with PC-3 it was 3.1 µg/mL (≈ 11.1 µM); in the assay with OVCAR-3 it was 27.1 µg/mL (≈ 97.4 µM). This molecule also gave a GI50 in the assay on HT-29 of 25.3 µg/mL (≈ 90.9 µM).
For `CCOC(=O)C1=C(C)NC(=O)NC1c1ccc(O)c(OC)c1` (configuration not stated), in assay [3], the half-inhibitory concentration (IC50) is 105 µM. In addition, in assay [1], the Activity amounted to 65%. The concentration for 50% growth inhibition (GI50) with U-251 turned out to be 4.5 µg/mL (≈ 14.7 µM); in assay [2], 0.25 µg/mL (≈ 0.816 µM); in the assay on 786-0, 17.5 µg/mL (≈ 57.1 µM); with NCI-H460 it was 126 µg/mL (≈ 410 µM); in the assay with PC-3 it was 46.3 µg/mL (≈ 151 µM); in the assay with OVCAR-3 it was 1.7 µg/mL (≈ 5.55 µM). Moreover, it took 28.1 µg/mL (≈ 91.7 µM) to inhibit growth in the assay with HT-29 by half (GI50).
As for `CCOC(=O)C1=C(C)NC(=O)NC1c1ccc2c(c1)OCO2` (configuration not stated), in assay [1], the outcome was inactive. The GI50 in the assay with U-251 was 34.9 µg/mL (≈ 115 µM); in [2], 15.5 µg/mL (≈ 50.9 µM); with 786-0, 26.3 µg/mL (≈ 86.4 µM); in the assay with NCI-H460 it was 48.9 µg/mL (≈ 161 µM); in the assay with PC-3, 83.1 µg/mL (≈ 273 µM); in the assay with OVCAR-3, 32.4 µg/mL (≈ 106 µM). In addition, the concentration for 50% growth inhibition (GI50) in the assay on HT-29 was 29.9 µg/mL (≈ 98.3 µM).
